The subject of one assay is Pseudomonas aeruginosa. In words: Antibacterial activity against Pseudomonas aeruginosa assessed as bacterial growth inhibition after 24 hrs by CLSI protocol based broth microdilution assay. The assay is classed as functional. (In general: In broth dilution the organism is exposed to a series of concentrations in liquid medium.)
Another assay has as its system Candida albicans. In words: Antifungal activity against Candida albicans assessed as fungal growth inhibition after 24 hrs by CLSI protocol based broth microdilution assay. In kind it is functional.
For the next assay, the system named is Escherichia coli. In words: Antibacterial activity against Escherichia coli assessed as bacterial growth inhibition after 24 hrs by CLSI protocol based broth microdilution assay. In kind it is functional.
The test system of a further assay is Candida tropicalis. In words: Antifungal activity against Candida tropicalis assessed as fungal growth inhibition after 24 hrs by CLSI protocol based broth microdilution assay. In kind it is functional.
For another assay, the system named is Enterococcus faecium. In words: Antibacterial activity against Enterococcus faecium assessed as bacterial growth inhibition after 24 hrs by CLSI protocol based broth microdilution assay. The assay is classed as functional.
Assay [1] has as its system Staphylococcus aureus. In words: Inhibition of Staphylococcus aureus ATCC 6538 fabI expressed in Escherichia coli BL21 (DE3) assessed as oxidation of NADPH to NADP+ using trans-2-octenoyl CoA as substrate incubated for 2 hrs in presence of NADPH by spectrophotometric analysis.
Assay [2] concerns Staphylococcus aureus. In words: Antibacterial activity against Staphylococcus aureus assessed as bacterial growth inhibition after 24 hrs by CLSI protocol based broth microdilution assay. The assay is classed as functional.
In assay [3] the test system is Staphylococcus aureus. In words: Antibacterial activity against methicillin-resistant Staphylococcus aureus assessed as bacterial growth inhibition after 24 hrs by CLSI protocol based broth microdilution assay. In kind it is functional.
The next assay relates to Bacillus cereus. In words: Antibacterial activity against Bacillus cereus assessed as bacterial growth inhibition after 24 hrs by CLSI protocol based broth microdilution assay. The assay is classed as functional.
In assay [4] the test system is Staphylococcus aureus. In words: Antibiofilm activity against methicillin-resistant Staphylococcus aureus ATCC 43300 assessed as reduction in biofilm biomass at 0.5 to 4 mg/L after 24 hrs by MTT assay. The assay is classed as functional, organism-based. The following applies: dose mg/L 0.5-4, time 24.0 hrs. A digest of the protocol:
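Biofilm growth of MRSA ATCC 43300 measured in the presence of compound in cultivation plates, with a DMSO control. Significance of control vs treated is given at p < 0.05, 0.01 and 0.001.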
On the technique in general: Formazan colour is commonly taken as a measure of viable cells.

≈ marks a conversion by molar mass, not a printed value. Calls of active or inactive are those of the source. The calls are words filed in the database; no cut-off is given here. Bounds are passed on as bounds.

In the case of `Oc1cccc(NCc2cc(Cl)cc(Br)c2O)c1`, the MIC in the assay with Pseudomonas aeruginosa, in the assay on Candida albicans, with Escherichia coli and with Candida tropicalis was not below 64 µg/mL throughout.

As for `Oc1cccc(/N=C\c2cc(Cl)cc(Br)c2O)c1`, the MIC with Pseudomonas aeruginosa, with Candida albicans, with Escherichia coli and in the assay on Candida tropicalis was not below 64 µg/mL in each case.

Regarding `Oc1c(Br)cc(Cl)cc1/C=N\CCc1ccc(F)cc1`, the MIC in the assay with Pseudomonas aeruginosa, in the assay on Candida albicans, with Escherichia coli and in the assay with Candida tropicalis was not below 64 µg/mL each time.

`Oc1c(Br)cc(Br)cc1CNc1cc(C(F)(F)F)ccc1Cl`: the MIC (usually the least concentration at which growth counts as inhibited) in the assay with Enterococcus faecium is not above 2 µg/mL; in the assay on Pseudomonas aeruginosa, not below 64 µg/mL; in the assay with Candida albicans, not below 64 µg/mL; with Staphylococcus aureus [2], 1 µg/mL (≈ 2.18 µM); with Escherichia coli, not below 64 µg/mL; in the assay on Candida tropicalis, not below 64 µg/mL. The results for the MIC in the assay on Staphylococcus aureus [3] and with Bacillus cereus were 1 µg/mL (≈ 2.18 µM) and not above 2 µg/mL, respectively. In addition, in the assay with Staphylococcus aureus [1], the inhibition entry was “Active”. Further, the result in the assay on Staphylococcus aureus [4] was Active.

`Oc1ccc(Cl)cc1/C=N\c1cc(C(F)(F)F)ccc1Cl`: the MIC with Pseudomonas aeruginosa, in the assay with Candida albicans, in the assay on Escherichia coli and in the assay on Candida tropicalis was not below 64 µg/mL in each case.

As to `Oc1ccc(Cl)cc1CNc1cc(C(F)(F)F)ccc1Cl`, the MIC in the assay with Enterococcus faecium is not above 2 µg/mL; in the assay with Pseudomonas aeruginosa, not below 64 µg/mL; with Candida albicans, not below 64 µg/mL; with Staphylococcus aureus [2] it was 1 µg/mL (≈ 2.97 µM); with Escherichia coli, not below 64 µg/mL; in the assay with Candida tropicalis, not below 64 µg/mL. Further, the MIC is 1 µg/mL (≈ 2.97 µM) in the assay on Staphylococcus aureus [3] and not above 2 µg/mL with Bacillus cereus. Further, the inhibition result in the assay with Staphylococcus aureus [1] was “Active”. Further, the result with Staphylococcus aureus [4] was Active.

As to `Oc1c(Br)cc(Cl)cc1/C=N\c1cccc(C(F)(F)F)c1`, the MIC in the assay on Pseudomonas aeruginosa, in the assay on Candida albicans, in the assay on Escherichia coli and with Candida tropicalis was not below 64 µg/mL each time.

With `C[C@@H]1[C@H](O)[C@@H](C)/C=C/C=C/C=C/C=C/C=C/C=C/C=C/[C@H](O[C@@H]2O[C@H](C)[C@@H](O)[C@H](N)[C@@H]2O)C[C@@H]2O[C@](O)(C[C@@H](O)C[C@@H](O)[C@H](O)CC[C@@H](O)C[C@@H](O)CC(=O)O[C@H]1C)C[C@H](O)[C@H]2C(=O)O` [AMPHOTERICIN B], the MIC with Pseudomonas aeruginosa, in the assay with Candida albicans, in the assay with Escherichia coli and in the assay with Candida tropicalis was not below 64 µg/mL in each case.

As for `Oc1c(Br)cc(Br)cc1CNc1cccc(C(F)(F)F)c1`, the MIC in the assay with Enterococcus faecium was not above 2 µg/mL; in the assay with Pseudomonas aeruginosa it was not below 64 µg/mL; in the assay with Candida albicans, not below 64 µg/mL; in the assay on Staphylococcus aureus [2] it was not above 2 µg/mL; in the assay with Escherichia coli, not below 64 µg/mL; with Candida tropicalis it was not below 64 µg/mL. Moreover, the MIC in the assay with Bacillus cereus is not above 2 µg/mL. For the same molecule, the inhibition entry in the assay with Staphylococcus aureus [1] was “Active”. Also, the result with Staphylococcus aureus [4] was Active.

Consider `Oc1c(Br)cc(Cl)cc1CNCCc1ccc(Br)cc1`, for which the MIC in the assay with Pseudomonas aeruginosa, in the assay with Candida albicans, in the assay with Escherichia coli and in the assay on Candida tropicalis was not below 64 µg/mL each time.

`Oc1ccc(Cl)cc1/C=N\c1cc(C(F)(F)F)ccc1F`: the MIC in the assay on Pseudomonas aeruginosa, in the assay with Candida albicans, in the assay with Escherichia coli and with Candida tropicalis was not below 64 µg/mL each time.

On to `Oc1c(Br)cc(Cl)cc1/C=N\c1cc(C(F)(F)F)ccc1Cl`, for which the MIC in the assay on Pseudomonas aeruginosa, in the assay with Candida albicans, with Escherichia coli and in the assay with Candida tropicalis was not below 64 µg/mL in each case.

With `Oc1c(Br)cc(Cl)cc1CNCCc1ccc(F)cc1`, the MIC with Pseudomonas aeruginosa, in the assay with Candida albicans, with Escherichia coli and in the assay with Candida tropicalis was not below 64 µg/mL each time.

For the molecule `Oc1c(Br)cc(Br)cc1/C=N\c1cccc(C(F)(F)F)c1`, the MIC in the assay on Pseudomonas aeruginosa, with Candida albicans, in the assay on Escherichia coli and in the assay with Candida tropicalis was not below 64 µg/mL in each case. Further, the outcome in the assay with Staphylococcus aureus [2] and in the assay with Staphylococcus aureus [3] was inactive.

`Oc1c(Br)cc(Cl)cc1/C=N\CCc1ccc(Br)cc1`: the MIC in the assay with Pseudomonas aeruginosa, in the assay on Candida albicans, in the assay on Escherichia coli and with Candida tropicalis was not below 64 µg/mL each time.

Consider `Oc1c(Br)cc(Br)cc1CNc1cc(C(F)(F)F)ccc1F`, for which the MIC in the assay with Pseudomonas aeruginosa was not below 64 µg/mL; with Candida albicans, not below 64 µg/mL; with Staphylococcus aureus [2], 4 µg/mL (≈ 9.03 µM); with Escherichia coli, not below 64 µg/mL; in the assay on Candida tropicalis, not below 64 µg/mL; with Staphylococcus aureus [3], 4 µg/mL (≈ 9.03 µM).

On to `Oc1cc(Cl)ccc1Oc1ccc(Cl)cc1Cl` [TRICLOSAN], for which the MIC in the assay on Pseudomonas aeruginosa, with Candida albicans, in the assay on Escherichia coli and with Candida tropicalis was not below 64 µg/mL each time.

Take `Oc1ccc(Br)cc1/C=N\c1cc(C(F)(F)F)ccc1F`: the MIC in the assay on Pseudomonas aeruginosa, with Candida albicans, in the assay on Escherichia coli and in the assay on Candida tropicalis was not below 64 µg/mL in each case.

In the case of `Oc1ccc(Br)cc1CNc1cc(C(F)(F)F)ccc1F`, the MIC is not below 64 µg/mL in the assay with Pseudomonas aeruginosa; not below 64 µg/mL in the assay with Candida albicans; 16 µg/mL (≈ 43.9 µM) in the assay on Staphylococcus aureus [2]; not below 64 µg/mL in the assay on Escherichia coli; not below 64 µg/mL with Candida tropicalis; 16 µg/mL (≈ 43.9 µM) in the assay with Staphylococcus aureus [3].

For the molecule `Oc1c(Cl)cc(Cl)cc1CNc1cc(C(F)(F)F)ccc1Cl`, the MIC in the assay with Enterococcus faecium is not above 2 µg/mL; in the assay with Pseudomonas aeruginosa it was not below 64 µg/mL; in the assay with Candida albicans, not below 64 µg/mL; in the assay with Staphylococcus aureus [2], not above 2 µg/mL; in the assay with Escherichia coli, not below 64 µg/mL; in the assay with Candida tropicalis, not below 64 µg/mL. Besides, in the assay on Bacillus cereus, the MIC was not above 2 µg/mL. Moreover, in the assay with Staphylococcus aureus [1], the inhibition entry is “Active”. Moreover, the result in the assay with Staphylococcus aureus [4] was Active.

Regarding `Oc1ccc(/N=C\c2cc(Br)cc(Br)c2O)cc1`, the MIC in the assay with Pseudomonas aeruginosa, with Candida albicans, in the assay with Escherichia coli and in the assay on Candida tropicalis was not below 64 µg/mL in each case. In addition, the result in the assay on Staphylococcus aureus [2] and with Staphylococcus aureus [3] was inactive.

In the case of `Oc1ccc(Br)cc1CNc1cccc(OC(F)(F)F)c1`, the MIC in the assay on Pseudomonas aeruginosa, in the assay on Candida albicans, in the assay with Escherichia coli and with Candida tropicalis was not below 64 µg/mL throughout.

`Oc1c(Cl)cc(Cl)cc1/C=N\c1cc(C(F)(F)F)ccc1Cl`: the MIC in the assay on Pseudomonas aeruginosa, in the assay with Candida albicans, in the assay on Escherichia coli and in the assay with Candida tropicalis was not below 64 µg/mL throughout.

In the case of `Oc1ccc(Cl)cc1/C=N\c1ccc(OC(F)(F)F)cc1`, the minimum inhibitory concentration (MIC) with Pseudomonas aeruginosa, with Candida albicans, in the assay on Escherichia coli and in the assay on Candida tropicalis was not below 64 µg/mL each time.

On to `Oc1ccc(Cl)cc1CNc1ccc(OC(F)(F)F)cc1`, for which the MIC in the assay with Pseudomonas aeruginosa, in the assay with Candida albicans, with Escherichia coli and in the assay on Candida tropicalis was not below 64 µg/mL in each case.

Regarding `Oc1ccc(NCc2cc(Br)cc(Br)c2O)cc1`, the MIC with Pseudomonas aeruginosa, in the assay on Candida albicans, in the assay with Escherichia coli and with Candida tropicalis was not below 64 µg/mL in each case.

On to `Oc1c(Br)cc(Br)cc1/C=N\c1cc(C(F)(F)F)ccc1F`, for which the minimum inhibitory concentration (MIC) with Pseudomonas aeruginosa, in the assay with Candida albicans, with Escherichia coli and with Candida tropicalis was not below 64 µg/mL in each case. The outcome in the assay on Staphylococcus aureus [2] and in the assay with Staphylococcus aureus [3] was inactive.

In the case of `CC1COc2c(N3CCN(C)CC3)c(F)cc3c(=O)c(C(=O)O)cn1c23` (configuration not stated) [OFLOXACIN], the MIC in the assay with Pseudomonas aeruginosa, in the assay with Candida albicans, in the assay with Escherichia coli and in the assay on Candida tropicalis was not below 64 µg/mL each time.

As to `Oc1ccc(Br)cc1/C=N\c1cc(C(F)(F)F)ccc1Cl`, the MIC in the assay with Pseudomonas aeruginosa, in the assay with Candida albicans, in the assay on Escherichia coli and with Candida tropicalis was not below 64 µg/mL throughout.

For the molecule `CN(C)[C@@H]1C(O)=C(C(N)=O)C(=O)[C@@]2(O)C(O)=C3C(=O)c4c(O)cccc4[C@@](C)(O)[C@H]3C[C@@H]12` [TETRACYCLINE], the MIC in the assay on Pseudomonas aeruginosa, in the assay on Candida albicans, with Escherichia coli and in the assay on Candida tropicalis was not below 64 µg/mL each time.

As for `Oc1c(Br)cc(Cl)cc1CNc1cccc(C(F)(F)F)c1`, the MIC with Enterococcus faecium was not above 2 µg/mL; with Pseudomonas aeruginosa, not below 64 µg/mL; in the assay with Candida albicans, not below 64 µg/mL; in the assay on Staphylococcus aureus [2], not above 2 µg/mL; in the assay on Escherichia coli, not below 64 µg/mL; with Candida tropicalis, not below 64 µg/mL. In addition, the MIC with Bacillus cereus is not above 2 µg/mL. For the same molecule, the inhibition entry in the assay on Staphylococcus aureus [1] was “Active”. Besides, the result with Staphylococcus aureus [4] was Active.

As for `Oc1c(Br)cc(Br)cc1/C=N\c1cc(C(F)(F)F)ccc1Cl`, the MIC in the assay with Pseudomonas aeruginosa, with Candida albicans, with Escherichia coli and in the assay with Candida tropicalis was not below 64 µg/mL each time. For the same molecule, the outcome in the assay on Staphylococcus aureus [2] and with Staphylococcus aureus [3] was inactive.

For `Oc1ccc(Cl)cc1CNc1cc(C(F)(F)F)ccc1F`, the MIC is not below 64 µg/mL with Pseudomonas aeruginosa; not below 64 µg/mL in the assay on Candida albicans; 4 µg/mL (≈ 12.5 µM) in the assay with Staphylococcus aureus [2]; not below 64 µg/mL with Escherichia coli; not below 64 µg/mL with Candida tropicalis; 32 µg/mL (≈ 100 µM) with Staphylococcus aureus [3].

On to `Oc1ccc(Br)cc1/C=N\c1cccc(OC(F)(F)F)c1`, for which the MIC in the assay with Pseudomonas aeruginosa, with Candida albicans, in the assay with Escherichia coli and in the assay on Candida tropicalis was not below 64 µg/mL each time.

For the origin of these results see ChEMBL document CHEMBL4665639, “N-Benzylanilines as Fatty Acid Synthesis Inhibitors against Biofilm-related Methicillin-resistant Staphylococcus aureus” (ACS Med Chem Lett, 2019).
